Screens (PubChem)
The list is not random: actives were taken first. Their share in the collection is about 2%.
GPR7 antag = human neuropeptides B/W receptor 1 antagonism; AID 1861; 1.1% of 290,000 active; P48145; inhibition, % at 4.4 µM; GPR7-expressing cells, fluorescence antagonist assay; in the data active = inhibition above about 16%, passing the limit was not always enough;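 also: cells stimulated with the agonist NPW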
Target sequence (P48145 whole entry, looked up): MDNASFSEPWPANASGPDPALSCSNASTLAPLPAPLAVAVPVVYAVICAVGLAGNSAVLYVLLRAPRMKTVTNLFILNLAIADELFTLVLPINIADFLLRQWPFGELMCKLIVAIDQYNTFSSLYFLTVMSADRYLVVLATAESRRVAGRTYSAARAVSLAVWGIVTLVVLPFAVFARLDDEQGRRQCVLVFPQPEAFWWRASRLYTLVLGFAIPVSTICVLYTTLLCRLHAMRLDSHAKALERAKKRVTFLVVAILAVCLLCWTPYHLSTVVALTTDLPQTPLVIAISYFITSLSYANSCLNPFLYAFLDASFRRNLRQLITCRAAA
EBNA-1 inh = blocks EBNA-1 binding to DNA; EBNA-1 DNA binding, fluorescence polarization; inhibition, % at 14.8 µM; 0.34% of 300,000 active; AID 1950; in the data active = inhibition above about 28%
NS3 helicase inh = inhibitors of Hepatitis C virus NS3 helicase | NS3 helicase DNA unwinding, Cy5 molecular beacon fluorescence | inhibition, % at 10.9 µM | 0.56% of 290,000 active | AID 1800;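 active = inhibition above the mean of all tested compounds plus 3 SD, set per campaign, cut at about 35% in these data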
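Measured by: Cy5 fluorescence, 0 and 60 min reads / Assay system: NS3 helicase fragment of HCV / Control set: low DMSO, high thioflavine S at 110 µM / Times: 1 h reaction at 25 °C, ATP-initiated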
DNA FID counter-1 = fluorescent intercalator displacement, NS3 helicase counter-screen. DNA fluorescent intercalator displacement, fluorescence. inhibition, % at 7.9 µM. 0.17% of 290,000 active. AID 1845;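 also: higher means more ethidium bromide displaced from hairpin DNA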
ZTA counter = blocks Epstein-Barr virus ZTA, an EBNA-1 counter-screen. P03206. ZTA-DNA binding, fluorescence polarization. inhibition, % at 11 µM. 0.15% of 320,000 active. AID 2234; in the data active = inhibition above about 33%
Target sequence (P03206 whole entry, looked up): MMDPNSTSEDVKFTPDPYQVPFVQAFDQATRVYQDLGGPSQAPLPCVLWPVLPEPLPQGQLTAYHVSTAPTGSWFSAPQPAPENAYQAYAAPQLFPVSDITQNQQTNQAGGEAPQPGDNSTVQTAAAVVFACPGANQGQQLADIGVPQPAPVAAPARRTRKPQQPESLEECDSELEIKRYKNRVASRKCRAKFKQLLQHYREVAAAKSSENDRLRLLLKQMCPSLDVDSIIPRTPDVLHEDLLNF
NS3 helicase cf = confirmation of Hepatitis C virus NS3 helicase inhibitors; inhibition, % at 10.9 µM; NS3 helicase DNA unwinding, Cy5 molecular beacon fluorescence; shares compounds with NS3 helicase inh; 31% of 1,600 active;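 active = inhibition above the mean of all tested compounds plus 3 SD, cutoff set per campaign, cut at about 36% in these data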
DNA FID counter-2 = displaces DNA intercalator in HCV helicase counter-screen; DNA fluorescent intercalator displacement, fluorescence; inhibition, % at 7.9 µM; shares compounds with NS3 helicase inh; 4% of 1,600 active;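 also: higher means more displacement of ethidium bromide from the DNA hairpin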
FID counter DR = DNA intercalator displacement in dose response. shares compounds with NS3 helicase inh. AID 2172. fluorescent intercalator displacement from DNA, fluorescence. 120 tested, under 10 active. IC50, µM; call rule not given here
Each line names hits and unclear results; the compound was inactive in the other large screens (follow-up assays come after a bar, where shown). Rule as the data show it, unless noted: active = inhibition above about 37%; inactive = the rest.

COc1cc(/C=C2/C(=O)N(c3ccc(C(=O)O)cc3)N=C2C)cc(OC)c1O	none (no result: EBNA-1 inh, ZTA counter)
COc1ccc(/C=N\NC(=O)c2cc(O)c(O)c(O)c2)cc1COc1ccc(C(=O)OCC(C)C)cc1	NS3 helicase inh 39 | NS3 helicase cf 56 | DNA FID counter-2 inactive | FID counter DR inactive
Cc1noc(NS(=O)(=O)c2ccc(NC(=O)CS(=O)(=O)c3ccccc3)cc2)c1C	none
COc1ccc(C2C(C#N)=C(N)Oc3cc4c(cc32)OCO4)cc1 (stereo unspecified)	NS3 helicase inh 40 | NS3 helicase cf inactive | DNA FID counter-2 inactive
Nc1c(C(=O)Nc2ccccc2)sc2nc3c(c(-c4ccco4)c12)CCC3	NS3 helicase inh 41.2 | NS3 helicase cf inactive | DNA FID counter-2 inactive
S=c1[nH]nc(-c2ccco2)n1/N=C/c1ccc(Cl)cc1Cl	none
COc1ccc(-c2ccc(CCC(=O)O)n2-c2ccccc2O)cc1	NS3 helicase inh 45 | NS3 helicase cf inactive | DNA FID counter-2 inactive
COCCN(Cc1nc2ccccc2c(=O)[nH]1)C(=O)COc1c(C)cc(Cl)cc1C	none (no result: GPR7 antag, EBNA-1 inh, NS3 helicase inh, DNA FID counter-1)
COc1ccc(/C=N/Nc2ccc([N+](=O)[O-])cc2)cc1Cn1cc([N+](=O)[O-])cn1	none
C=CCn1c(SCC(C)=O)nc2scc(-c3ccco3)c2c1=O	NS3 helicase inh 39 | NS3 helicase cf inactive | DNA FID counter-2 inactive
CCN(CC)C(=O)CSc1nc(O)c(Cc2ccccc2)c(=O)n1-c1ccc(C)cc1	none
Cc1cccc(NC(=O)COc2ccccc2C(=O)NC(C)c2ccccc2)c1 (stereo unspecified)	none
Cc1ccc(C(=O)Nc2ccc3c(c2)OCO3)cc1	NS3 helicase inh 37.8 | NS3 helicase cf inactive | DNA FID counter-2 inactive
CC(C)C(C)(C#N)NC(=O)CSc1nc2scc(-c3ccco3)c2c(=O)n1-c1ccccc1 (stereo unspecified)	NS3 helicase inh 36 | NS3 helicase cf 105 | DNA FID counter-2 inactive | FID counter DR inactive
C=CCNC(=O)CSc1nnc(-c2ccc(S(=O)(=O)N3CCCC3)cc2)n1C	NS3 helicase inh 47 | NS3 helicase cf inactive | DNA FID counter-2 inactive
CN(C)C(CNC(=O)c1ccc(NS(=O)(=O)c2ccc(F)cc2)cc1)c1ccco1 (stereo unspecified)	none (no result: GPR7 antag, NS3 helicase inh, DNA FID counter-1)
CCCCn1nc(C(=O)Nc2c(C)n(C)n(-c3ccccc3)c2=O)c2ccccc2c1=O	none (no result: GPR7 antag, EBNA-1 inh, NS3 helicase inh, DNA FID counter-1)
Cc1cc(C2=NNC(=NCc3ccccc3)SC2)c(C)n1-c1c(C)n(C)n(-c2ccccc2)c1=O	NS3 helicase inh 36.5 (no result: EBNA-1 inh, ZTA counter) | NS3 helicase cf inactive | DNA FID counter-2 inactive
C#CCOCCOCCOCCNc1nc(N2CCN(C(=O)[C@H](CCCCN)n3cc([C@@H](N)CC(C)C)nn3)CC2)nc(N2CCN(C(=O)[C@H](Cc3cc4ccccc4[nH]3)n3cc([C@@H](N)Cc4ccc(O)cc4)nn3)CC2)n1	DNA FID counter-1 76.4
CCCCC(NC(=O)Cc1c(C)c2cc3c4c(oc3cc2oc1=O)CCCC4)C(=O)O (stereo unspecified)	NS3 helicase inh 40.5 | NS3 helicase cf 51.5 | DNA FID counter-2 inactive
O=C(CN1C(=O)c2ccccc2C1=O)OCC(=O)c1ccc(F)cc1	none (no result: GPR7 antag, NS3 helicase inh, DNA FID counter-1)
Cc1cc(Cl)ccc1C(=O)C1CCCN(C(=O)c2cnn(C(C)C)c2)C1 (stereo unspecified)	none
Cc1c(NC(=O)C(C)OC(=O)c2ncc(Cl)c(Cl)c2Cl)c(=O)n(-c2ccccc2)n1C (stereo unspecified)	none (no result: GPR7 antag, NS3 helicase inh, DNA FID counter-1)
CCOC(=O)c1c(NC(=O)CSc2nnnn2-c2ccccc2)sc2c1CC(C)(C)NC2(C)C	DNA FID counter-1 41
O=C(c1ccc2nc(-c3ccco3)c(-c3ccco3)nc2c1)N1CCN(c2ccccc2)CC1	NS3 helicase inh 41 | NS3 helicase cf 65 | DNA FID counter-2 inactive | FID counter DR inactive
O=S(=O)(c1ccc(NCCOc2ccccc2)nc1)N1CCCC1	none (no result: GPR7 antag, EBNA-1 inh, NS3 helicase inh, DNA FID counter-1)
NS(=O)(=O)c1cc(C(=O)NC2CCSc3ccccc32)ccc1Cl (stereo unspecified)	NS3 helicase inh 83.5 | NS3 helicase cf 74.1 | DNA FID counter-2 inactive
O=C(C[n+]1ccccc1)N/N=C/c1ccc(Cl)cc1	none (no result: GPR7 antag, EBNA-1 inh, NS3 helicase inh, DNA FID counter-1)
C#CCOc1ccc(/C=C2/C(=O)N(c3cccc(C(=O)O)c3)N=C2C)cc1OC	NS3 helicase inh 40 | NS3 helicase cf inactive | DNA FID counter-2 inactive
O=C(Nc1nc(-c2ccco2)c(-c2ccco2)s1)C1CCC1	NS3 helicase inh 57.9 | NS3 helicase cf 46.8 | DNA FID counter-2 inactive | FID counter DR inactive
CCOC(=O)C1Nc2ccc(Br)cc2C2C=CCC12 (stereo unspecified)	NS3 helicase inh 39 | NS3 helicase cf inactive | DNA FID counter-2 inactive
Cc1ccc(OCC(=O)N/N=C\c2ccc(-c3cccc(C(=O)O)c3)o2)c(C)c1	NS3 helicase inh 43 | NS3 helicase cf 91 | DNA FID counter-2 inactive
O=C(O)c1ccc(NC(=S)NC(=O)c2cccc(COc3ccccc3)c2)cc1	NS3 helicase inh 36 | NS3 helicase cf 70 | DNA FID counter-2 inactive
Cc1ccc(NS(=O)(=O)c2ccc3c(c2)CCN3C(=O)CCC(=O)O)cc1Cl	NS3 helicase inh 48 | NS3 helicase cf inactive | DNA FID counter-2 inactive
COc1ccc(C2CC(c3ccccc3)=NN2C(=O)COC(=O)c2ccc(S(C)(=O)=O)cc2)cc1 (stereo unspecified)	none (no result: GPR7 antag, NS3 helicase inh, DNA FID counter-1)
O=C(c1ccccc1[N+](=O)[O-])N1CCN(c2ccc(N3CCOCC3)nn2)CC1	none (no result: GPR7 antag, NS3 helicase inh, DNA FID counter-1)
CC(NC(=O)CN1C(=O)NC2(CCCCCC2)C1=O)c1ccccc1Cl (stereo unspecified)	none (no result: GPR7 antag, EBNA-1 inh, NS3 helicase inh, DNA FID counter-1)
Cc1ccc(C)c(NC(=O)CN(C)C(=O)CN2C(=O)C3CCCCC3C2=O)c1 (stereo unspecified)	none (no result: GPR7 antag, NS3 helicase inh, DNA FID counter-1)
Cc1c(C(=O)N2CCN(c3ncccn3)CC2)oc2c(Cl)cccc12	none (no result: GPR7 antag, NS3 helicase inh, DNA FID counter-1)
COc1cc(SSc2cc(OC)cc([N+](=O)[O-])c2N)c(N)c([N+](=O)[O-])c1	none | NS3 helicase cf inactive | DNA FID counter-2 inactive
CN(C)c1ccc(/C=N/NC2=NS(=O)(=O)c3ccccc32)cc1	NS3 helicase inh 40 | NS3 helicase cf inactive | DNA FID counter-2 inactive
CCCCCCCCn1c2c(c(=N)c3ccccc31)CCC2	GPR7 antag 67 (no result: EBNA-1 inh, ZTA counter)
Cn1cccc1CC(=O)NNC(=O)Nc1cccc(Cl)c1	NS3 helicase inh 37.6 | NS3 helicase cf inactive | DNA FID counter-2 inactive
COc1ccc2c(c1)sc(=NC(=O)CS(=O)(=O)c1ccc(F)cc1)n2C	none (no result: GPR7 antag, NS3 helicase inh, DNA FID counter-1)
O=C(Cn1cc(C(=O)COc2ccccc2)c2ccccc21)NCc1ccco1	NS3 helicase inh 44.0 | NS3 helicase cf inactive | DNA FID counter-2 inactive
O=C(CN1C(=O)CCOc2ccccc21)Nc1ccc(Cl)c(S(=O)(=O)N2CCOCC2)c1	none (no result: GPR7 antag, EBNA-1 inh, NS3 helicase inh, DNA FID counter-1)
CCOc1ccccc1N1C(=O)CC(Nc2ccc(N3CCOCC3)cc2)C1=O (stereo unspecified)	NS3 helicase inh 42 | NS3 helicase cf inactive | DNA FID counter-2 inactive
Cc1ccccc1NC(=O)c1sc2nc3c(c(-c4ccco4)c2c1N)CCCC3	NS3 helicase inh 44.0 | NS3 helicase cf inactive | DNA FID counter-2 inactive
O=C(Nc1ccccc1N1CCCC1)c1cccc(-c2cc3ccccc3oc2=O)c1	NS3 helicase inh 42 | NS3 helicase cf inactive | DNA FID counter-2 inactive
Cn1cc(C=C2C(=O)CC(C)(C)CC2=O)c2ccccc21	NS3 helicase inh 37.6 | NS3 helicase cf inactive | DNA FID counter-2 inactive
